According to PMC4298701 (Diabetes, 2007):

Assays:
[1] = Plasma levels of AMP-DNM in mice; type: in vivo
Summary of the method: (§1)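 Plasma test compound was measured by HPLC followed by mass spectrometry, with blood taken by tail vein, retro-orbital or cardiac puncture. Half-life was determined in mice and rats. For plasma concentration, six-week-old C57Bl/6J mice (n = 4) were dosed at 25 mg·kg−1·day−1 for 14 days and sampled during treatment; mean ± SE.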

ob/ob mice [2] = assay: Hyperinsulinemic-euglycemic clamp in ob/ob mice; type: in vivo; settings: 25 mg · kg body wt−1 · day−1, clamp
glycogen synthase = assay: Glycogen synthase inhibition; type: biochemical; settings: at a concentration <1 μmol/l; data not shown
acid α-glucosidase = acid α-glucosidase (Homo sapiens, UniProt P10253); assay: Acid α-glucosidase inhibition; type: biochemical; settings: at a concentration <1 μmol/l
[3] = Plasma levels of AMP-DNM in rats; type: in vivo
Summary of the method: as §1

3T3-L1 adipocytes [4] = assay: Cell surface expression of GM3; type: cell-based; settings: 10 μmol/l AMP-DNM, TNF-α 0.6 nmol/l, 24 h
Summary of the method: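 Fully differentiated 3T3-L1 adipocytes were serum-deprived in DMEM plus 1% BSA and treated for 24 h with vehicle, test compound (10 μmol/l) and/or TNF-α (0.6 nmol/l). Basal cells (no insulin) were stained with monoclonal anti-GM3 and FITC- or Alexa 488-conjugated secondary antibody, then read by flow cytometry as % viable cells GM3-positive. Means ± SE of four independent experiments.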

ob/ob mice [5] = assay: Ceramide and glucosylceramide in liver and muscle of ob/ob mice; type: in vivo
[6] = test system: endoplasmic reticulum–trimming α-glucosidases; assay: ER-trimming α-glucosidases inhibition; type: biochemical; settings: at a concentration <1 μmol/l
sphingomyelinase = target: T1, sphingomyelinase (Homo sapiens, UniProt P17405); assay: Sphingomyelinase inhibition; type: biochemical; settings: at a concentration <1 μmol/l
T1 sequence (P17405 47-631): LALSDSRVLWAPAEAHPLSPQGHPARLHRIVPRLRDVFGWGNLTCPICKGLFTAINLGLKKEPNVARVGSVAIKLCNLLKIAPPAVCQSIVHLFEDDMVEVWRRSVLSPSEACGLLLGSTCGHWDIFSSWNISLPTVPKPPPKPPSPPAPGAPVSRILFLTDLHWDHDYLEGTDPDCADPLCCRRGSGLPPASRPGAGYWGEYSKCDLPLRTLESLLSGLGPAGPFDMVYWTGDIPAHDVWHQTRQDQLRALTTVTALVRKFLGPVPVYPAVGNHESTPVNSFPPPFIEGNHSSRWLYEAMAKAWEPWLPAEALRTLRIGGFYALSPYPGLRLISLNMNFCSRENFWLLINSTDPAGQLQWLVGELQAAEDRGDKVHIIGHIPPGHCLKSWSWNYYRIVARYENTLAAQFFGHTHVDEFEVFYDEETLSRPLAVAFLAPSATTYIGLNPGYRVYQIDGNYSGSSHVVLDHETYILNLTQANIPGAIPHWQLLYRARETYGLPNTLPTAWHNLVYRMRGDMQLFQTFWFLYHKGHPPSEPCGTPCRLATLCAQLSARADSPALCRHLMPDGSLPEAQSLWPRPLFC

3T3-L1 adipocytes [7] = assay: Insulin signaling in TNF-α-treated 3T3-L1 adipocytes; type: cell-based; settings: 10 μmol/l AMP-DNM, TNF-α 0.6 nmol/l, 24 h
[8] = In vitro incubation with microsomes; type: in vitro ADME; settings: 4 h; not shown
[9] = test system: C57Bl/6J mice fed a high-fat diet; assay: Glucose homeostasis in high-fat diet-induced glucose-intolerant C57Bl/6J mice; type: in vivo; settings: high-fat diet C57Bl/6J mice, 2 weeks, ± SD
Summary of the method: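 C57Bl/6J mice were made glucose-intolerant by 4 weeks on a high-fat diet (16.4% protein, 25.5% carbohydrate, 58.0% fat). They then received test compound by daily oral gavage at 0, 5 or 25 mg·kg−1·day−1 for 2 weeks, n = 8 per group. Fasted blood glucose was measured; means ± SD.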

[10] = Plasma levels, accumulation and metabolism after administration to rodents; type: in vivo
sucrase = sucrase (Rattus norvegicus, UniProt P23739); assay: Sucrase, homogenates of freshly isolated rat intestine; type: biochemical; settings: read-out: IC50 sucrase; rat intestine homogenate
ob/ob mice [11] = assay: Glucose homeostasis, A1C and liver lipids/glycogen in ob/ob mice; type: in vivo
Summary of the method: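 ob/ob mice (C57Bl/6J background) were fed diet containing test compound at 25 mg·kg−1·day−1, with wild-type mice as reference; A1C was measured after 9 weeks. For oral glucose tolerance, animals were fasted >6 h and gavaged with glucose (1 or 2 g/kg). […] Means ± SE; two-tailed Student's t test.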

ZDF rats [12] = assay: A1C in ZDF rats; type: in vivo
C57Bl/6J mice = assay: Ceramide and glycosphingolipids in liver and muscle of normal C57Bl/6J mice; type: in vivo
3T3-L1 adipocytes [13] = assay: Sphingolipid content of 3T3-L1 adipocytes; type: cell-based; settings: TNF-α 0.6 nmol/l + AMP-DNM 10 μmol/l, 24 h, mean ± SE
[14] = target: debranching enzyme (α-1, 6-glucosidase) (Homo sapiens, UniProt P35573); assay: Debranching enzyme, erythrocyte preparation; type: biochemical; settings: at a concentration <1 μmol/l; data not shown
rodents = assay: Tolerability in rodents; type: in vivo; settings: up to 100 mg · kg−1 · day−1 for 2 months
ZDF rats [15] = assay: Ceramide and glycosphingolipid levels in liver of ZDF rats; type: in vivo; settings: mean ± SD
maltase = assay: Maltase, homogenates of freshly isolated rat intestine; type: biochemical; settings: read-out: IC50 maltase; rat intestine homogenate
[16] = 25 mg AMP-DNM/kg, 2 weeks, mean ± SD
[17] = oral administration of 25 mg/kg body wt
[18] = ob/ob mice, 25 mg · kg body wt−1 · day−1
[19] = C57Bl/6J mice, 25 mg · kg−1 · day−1, 14 days
[20] = normal C57Bl/6J mice, 25 mg AMP-DNM/kg, 2 weeks, mean ± SD
[21] = with insulin (100 nmol/l, 5 min)

Chain of debranching enzyme (α-1, 6-glucosidase) (P35573 whole entry): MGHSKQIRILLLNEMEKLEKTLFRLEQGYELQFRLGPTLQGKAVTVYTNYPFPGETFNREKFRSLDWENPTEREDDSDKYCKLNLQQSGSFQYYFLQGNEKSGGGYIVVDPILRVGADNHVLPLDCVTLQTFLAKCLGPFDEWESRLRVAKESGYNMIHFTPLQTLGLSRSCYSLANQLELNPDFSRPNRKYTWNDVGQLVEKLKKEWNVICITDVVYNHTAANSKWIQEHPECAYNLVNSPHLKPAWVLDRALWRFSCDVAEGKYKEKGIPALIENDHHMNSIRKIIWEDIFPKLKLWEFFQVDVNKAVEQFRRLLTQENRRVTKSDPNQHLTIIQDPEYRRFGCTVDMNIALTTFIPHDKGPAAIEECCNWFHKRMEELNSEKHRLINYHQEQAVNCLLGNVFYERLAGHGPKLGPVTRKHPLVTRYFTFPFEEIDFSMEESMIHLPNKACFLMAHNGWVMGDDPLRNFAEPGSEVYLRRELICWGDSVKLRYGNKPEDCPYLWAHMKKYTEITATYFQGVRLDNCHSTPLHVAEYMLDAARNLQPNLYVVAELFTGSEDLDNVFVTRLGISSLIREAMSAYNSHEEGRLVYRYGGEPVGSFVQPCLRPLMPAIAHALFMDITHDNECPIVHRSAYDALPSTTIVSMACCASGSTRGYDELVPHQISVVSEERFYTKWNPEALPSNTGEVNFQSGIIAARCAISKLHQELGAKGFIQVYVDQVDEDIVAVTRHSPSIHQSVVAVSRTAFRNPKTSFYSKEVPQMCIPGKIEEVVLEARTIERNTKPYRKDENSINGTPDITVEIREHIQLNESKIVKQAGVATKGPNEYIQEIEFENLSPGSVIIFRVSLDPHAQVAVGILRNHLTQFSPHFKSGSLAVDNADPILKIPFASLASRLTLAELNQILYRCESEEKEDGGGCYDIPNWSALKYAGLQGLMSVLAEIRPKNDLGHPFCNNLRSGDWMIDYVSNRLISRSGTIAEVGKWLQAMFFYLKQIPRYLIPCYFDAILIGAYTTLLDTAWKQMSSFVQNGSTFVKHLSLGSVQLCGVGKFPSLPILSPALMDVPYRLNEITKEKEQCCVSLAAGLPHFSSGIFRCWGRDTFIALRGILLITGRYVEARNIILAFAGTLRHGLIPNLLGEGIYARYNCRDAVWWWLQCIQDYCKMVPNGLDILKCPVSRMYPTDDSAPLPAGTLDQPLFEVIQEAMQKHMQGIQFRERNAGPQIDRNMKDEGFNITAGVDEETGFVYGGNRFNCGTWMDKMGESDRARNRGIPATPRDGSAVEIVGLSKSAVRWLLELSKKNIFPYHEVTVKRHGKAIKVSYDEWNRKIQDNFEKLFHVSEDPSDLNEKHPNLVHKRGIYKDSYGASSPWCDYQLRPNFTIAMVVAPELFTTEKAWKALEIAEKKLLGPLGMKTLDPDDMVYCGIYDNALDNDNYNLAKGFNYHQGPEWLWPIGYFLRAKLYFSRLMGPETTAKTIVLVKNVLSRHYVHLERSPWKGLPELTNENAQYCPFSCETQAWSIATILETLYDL
Chain of sucrase (P23739 1014-1841 limits assumed): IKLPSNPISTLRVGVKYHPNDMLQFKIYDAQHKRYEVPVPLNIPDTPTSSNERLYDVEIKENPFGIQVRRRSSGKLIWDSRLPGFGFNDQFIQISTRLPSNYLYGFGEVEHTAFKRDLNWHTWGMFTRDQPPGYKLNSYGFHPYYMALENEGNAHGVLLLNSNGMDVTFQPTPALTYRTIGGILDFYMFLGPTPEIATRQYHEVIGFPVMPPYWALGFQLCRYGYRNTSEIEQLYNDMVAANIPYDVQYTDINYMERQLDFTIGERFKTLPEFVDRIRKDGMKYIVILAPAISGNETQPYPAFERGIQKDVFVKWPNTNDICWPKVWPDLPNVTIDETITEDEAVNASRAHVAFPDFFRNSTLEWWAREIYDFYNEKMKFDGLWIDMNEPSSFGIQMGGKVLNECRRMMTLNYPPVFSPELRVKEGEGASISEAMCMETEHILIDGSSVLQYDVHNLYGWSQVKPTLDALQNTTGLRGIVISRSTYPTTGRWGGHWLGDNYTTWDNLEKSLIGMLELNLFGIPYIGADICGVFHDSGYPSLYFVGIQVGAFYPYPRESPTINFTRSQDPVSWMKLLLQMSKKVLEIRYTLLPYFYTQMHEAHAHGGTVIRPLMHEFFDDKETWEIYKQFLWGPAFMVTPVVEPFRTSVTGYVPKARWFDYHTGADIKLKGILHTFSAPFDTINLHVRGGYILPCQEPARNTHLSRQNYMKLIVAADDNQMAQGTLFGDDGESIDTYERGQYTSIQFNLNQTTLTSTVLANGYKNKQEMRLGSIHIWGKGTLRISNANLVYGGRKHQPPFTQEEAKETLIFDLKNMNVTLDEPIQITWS
Chain of sucrase (P23739 1-1013 partner limits assumed): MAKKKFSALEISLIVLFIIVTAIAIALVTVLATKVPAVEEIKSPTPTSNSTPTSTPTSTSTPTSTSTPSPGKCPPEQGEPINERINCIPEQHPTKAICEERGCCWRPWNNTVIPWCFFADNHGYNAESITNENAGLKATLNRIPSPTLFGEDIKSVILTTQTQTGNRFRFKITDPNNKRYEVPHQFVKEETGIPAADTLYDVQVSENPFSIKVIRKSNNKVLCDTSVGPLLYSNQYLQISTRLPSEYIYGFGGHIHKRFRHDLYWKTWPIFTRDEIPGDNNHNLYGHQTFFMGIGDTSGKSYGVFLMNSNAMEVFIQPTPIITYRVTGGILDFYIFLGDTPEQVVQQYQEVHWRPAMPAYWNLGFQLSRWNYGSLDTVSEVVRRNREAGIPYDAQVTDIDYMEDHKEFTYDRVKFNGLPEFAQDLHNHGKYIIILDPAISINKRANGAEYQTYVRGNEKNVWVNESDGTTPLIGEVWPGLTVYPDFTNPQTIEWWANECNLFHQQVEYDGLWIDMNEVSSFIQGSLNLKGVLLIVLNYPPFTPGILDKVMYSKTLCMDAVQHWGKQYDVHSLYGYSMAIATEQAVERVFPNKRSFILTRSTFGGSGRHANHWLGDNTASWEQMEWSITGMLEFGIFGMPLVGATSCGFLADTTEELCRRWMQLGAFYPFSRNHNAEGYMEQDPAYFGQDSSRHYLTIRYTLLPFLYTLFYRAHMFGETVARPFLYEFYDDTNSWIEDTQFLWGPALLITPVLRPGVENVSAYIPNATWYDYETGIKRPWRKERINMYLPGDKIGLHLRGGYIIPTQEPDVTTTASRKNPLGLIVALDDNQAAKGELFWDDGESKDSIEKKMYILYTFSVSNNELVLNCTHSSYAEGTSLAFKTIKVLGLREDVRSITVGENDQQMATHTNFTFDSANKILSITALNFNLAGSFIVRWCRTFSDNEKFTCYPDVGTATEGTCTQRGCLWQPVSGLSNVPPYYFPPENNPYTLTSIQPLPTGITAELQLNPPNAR

Compound: OC[C@@H]1[C@@H](O)[C@H](O)[C@@H](O)CN1CCCCCOCC12CC3CC(CC(C3)C1)C2 [AMP-DNM, N-(5′-adamantane-1′-yl-methoxy)-pentyl-1-deoxynojirimycin]
- plasma concentration of AMP-DNM ([1]; C57Bl/6J mice, 25 mg · kg body wt−1 · day−1 for 14 days, mean ± SE): 108 ± 6 nM
- plasma half-life ([1]; mice): ~ 3.1 h
- decrease in hepatic glucose production (Ra) (ob/ob mice [2]): ~ 26%
- increase in glucose disposal (Rd) (ob/ob mice [2]): ~ 29%
- whole-body insulin sensitivity (ob/ob mice [2]): marked improvement
- effect on glycogen synthase (glycogen synthase): unaffected
- inhibition of acid α-glucosidase activity (acid α-glucosidase): no significant inhibition
- plasma half-life [3]: ~4.2 h
- TNF-α-increased cell surface levels of GM3 gangliosides (3T3-L1 adipocytes [4]): blocked
- Cer, liver (ob/ob mice [5]; [16]): 95.9 ± 11.6 nmol/mg protein
- Cer, muscle (ob/ob mice [5]; [16]): 1.29 ± 0.24 nmol/mg protein
- GlcCer, liver (ob/ob mice [5]; [16]): 2.24 ± 0.14 nmol/mg protein
- GlcCer, muscle (ob/ob mice [5]; [16]): 1.41 ± 0.16 nmol/mg protein
- decrease of glucosylceramide content of muscle (ob/ob mice [5]; 25 mg · kg−1 · day−1, two weeks): 45 ± 23%
- inhibition of endoplasmic reticulum–trimming α-glucosidases [6]: no significant inhibition
- inhibition of sphingomyelinase activity (sphingomyelinase): no significant inhibition
- TNF-α-impaired insulin receptor autophosphorylation, IRS-1 tyrosine phosphorylation and Ser-473 phosphorylation of Akt (3T3-L1 adipocytes [7]): significantly ameliorated
- recovered after in vitro incubation with microsomes [8]: More than 90%
- fasting blood glucose ([9]; 5 mg · kg−1 · day−1 oral gavage): 9.46 ± 0.26 mmol/L
- fasting blood glucose ([9]; 25 mg · kg−1 · day−1 oral gavage): 7.74 ± 0.40 mmol/L
- accumulation with daily exposure ([10]; daily exposure over 28 days): does not accumulate
- in vivo metabolism (mass spectrometric analysis of urine and plasma) ([10]; in vivo): No significant in vivo metabolism
- maximal plasma concentration [10, 17]: 5 µmol/L
- time of maximal plasma concentration [10, 17]: 30 min
- IC50 (sucrase): 4.5 µM
- triglyceride concentration in liver (ob/ob mice [11]; AMP-DNM-fed ob/ob mice): 80 ± 11 nmol/mg liver
- blood glucose concentrations (ob/ob mice [11]; [18]): pronounced reduction
- effect on body weight or food intake (ob/ob mice [11]; [18]): no significant effect
- A1C concentration (ob/ob mice [11]; ob/ob mice, 25 mg · kg body wt−1 · day−1 for 9 weeks): 4.82 ± 0.85%
- AUC of blood glucose concentrations, oral glucose tolerance test (ob/ob mice [11]; ob/ob mice, 25 mg/kg for 8 days, glucose 1 g/kg body wt, ± SD): 13.21 ± 1.43 arbitrary units per minute
- A1C (ZDF rats [12]; 25 mg · kg−1 · day−1, 9 weeks): 6.31 ± 0.68%
- A1C (ZDF rats [12]; 60 mg · kg body wt−1 · day−1, 10 weeks, separate experiment): 5.4 ± 0.4%
- reduction of ganglioside GM3 in liver (C57Bl/6J mice; [19]): 28 ± 6%
- reduction of liver glucosylceramide (C57Bl/6J mice; [19]): 41 ± 5%
- Cer, liver (C57Bl/6J mice; [20]): 10.31 ± 0.96 nmol/mg protein
- Cer, muscle (C57Bl/6J mice; [20]): 1.47 ± 0.22 nmol/mg protein
- GlcCer, liver (C57Bl/6J mice; [20]): 1.24 ± 0.09 nmol/mg protein
- GlcCer, muscle (C57Bl/6J mice; [20]): 0.89 ± 0.22 nmol/mg protein
- Ceramide (3T3-L1 adipocytes [13]; [21]): 1,241 ± 99 pmol/well
- GM3 (3T3-L1 adipocytes [13]; [21]): 1,988 ± 169 pmol/well
- Ceramide (3T3-L1 adipocytes [13]; without insulin): 1,241 ± 88 pmol/well
- GM2 (3T3-L1 adipocytes [13]; without insulin): 267 ± 18 pmol/well
- GM3 (3T3-L1 adipocytes [13]; without insulin): 2,205 ± 138 pmol/well
- effect on cytosolic debranching enzyme [14]: unaffected
- overt toxicity (rodents): did not result in any overt toxicity
- Liver Ceramide (ZDF rats [15]; 5 mg · kg−1 · day−1, 10 weeks): 416 ± 24 nmol/g wet wt
- Liver GDA1 (ZDF rats [15]; 5 mg · kg−1 · day−1, 10 weeks): 15.5 ± 1.7 nmol/g wet wt
- Liver GM1 (ZDF rats [15]; 5 mg · kg−1 · day−1, 10 weeks): 11.4 ± 2.2 nmol/g wet wt
- Liver GM2 (ZDF rats [15]; 5 mg · kg−1 · day−1, 10 weeks): 5.9 ± 0.9 nmol/g wet wt
- Liver GM3 (ZDF rats [15]; 5 mg · kg−1 · day−1, 10 weeks): 21.3 ± 2.9 nmol/g wet wt
- Liver Glucosylceramide (ZDF rats [15]; 5 mg · kg−1 · day−1, 10 weeks): 53.4 ± 5.7 nmol/g wet wt
- Liver Ceramide (ZDF rats [15]; 25 mg · kg−1 · day−1, 10 weeks): 451 ± 37 nmol/g wet wt
- Liver GDA1 (ZDF rats [15]; 25 mg · kg−1 · day−1, 10 weeks): 7.9 ± 0.9 nmol/g wet wt
- Liver GM1 (ZDF rats [15]; 25 mg · kg−1 · day−1, 10 weeks): 5.6 ± 1.1 nmol/g wet wt
- Liver GM2 (ZDF rats [15]; 25 mg · kg−1 · day−1, 10 weeks): 4.8 ± 0.8 nmol/g wet wt
- Liver GM3 (ZDF rats [15]; 25 mg · kg−1 · day−1, 10 weeks): 17.3 ± 2.7 nmol/g wet wt
- Liver Glucosylceramide (ZDF rats [15]; 25 mg · kg−1 · day−1, 10 weeks): 47.4 ± 5.2 nmol/g wet wt
- IC50 (maltase): 18 µM
